Source: PubChem BioAssay
This is a sample that favours compounds with a hit; in the whole collection about 2.1% have one here.
Runt-CBFb FRET – inhibitors of RUNX1 Runt–CBFb binding, primary screen, biochemical, FRET, Cerulean-Runt, Venus-CBFb, uHTS; Runt-related transcription factor 1 (Homo sapiens) + Core-binding factor subunit beta …; Cerulean-Runt/Venus-CBFb FRET ratio 530/480, 1 h; inhibition, % at 20 µM; actives 0.46% (n = 220,000); AID 1496, 2009;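 active means inhibition over about 50% at 20 µM in the single-dose screen, limit read from the data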;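 further: 0% = DMSO wells and 100% = excess unlabeled CBFb competitor control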
Target sequence (Q01196 whole entry, looked up): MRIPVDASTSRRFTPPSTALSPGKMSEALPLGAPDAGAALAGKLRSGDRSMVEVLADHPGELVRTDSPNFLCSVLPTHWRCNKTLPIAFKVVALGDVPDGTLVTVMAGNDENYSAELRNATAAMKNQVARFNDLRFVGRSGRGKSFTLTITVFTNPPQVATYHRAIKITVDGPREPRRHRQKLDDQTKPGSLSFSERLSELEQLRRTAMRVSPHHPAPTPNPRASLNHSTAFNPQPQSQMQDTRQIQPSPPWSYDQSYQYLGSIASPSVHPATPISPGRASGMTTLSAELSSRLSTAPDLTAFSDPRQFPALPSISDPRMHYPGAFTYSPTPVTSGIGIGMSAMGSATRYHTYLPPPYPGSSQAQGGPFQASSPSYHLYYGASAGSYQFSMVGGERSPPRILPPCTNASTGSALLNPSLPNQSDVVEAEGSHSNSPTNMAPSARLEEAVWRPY
Target sequence (Q13951 whole entry, looked up): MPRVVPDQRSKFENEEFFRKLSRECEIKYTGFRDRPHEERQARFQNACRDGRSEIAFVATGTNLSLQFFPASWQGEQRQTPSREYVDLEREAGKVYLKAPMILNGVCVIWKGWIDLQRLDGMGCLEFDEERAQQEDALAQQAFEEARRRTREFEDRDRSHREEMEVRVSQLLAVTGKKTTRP
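test system = Cerulean-tagged RUNX1 Runt domain (FRET donor) fusion protein | reagent = Venus-CBFb binding partner, 100 nM | incubation = protein complex preformed 1 h, compound exposure 1 h, room temperature, dark | detection = FRET fluorescence | read-out basis = loss of energy transfer signal | controls = 5 µM unlabeled CBFb as full-inhibition high control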
Runt-SMMHC FRET – inhibitors of RUNX1 Runt–CBFb-SMMHC binding, primary screen, biochemical, FRET, Cerulean-Runt, Venus-CBFb-SMMHC, uHTS. Runt-related transcription factor 1 (Homo sapiens) + Core-binding factor subunit beta …. Cerulean-Runt/Venus-CBFb-SMMHC FRET ratio 530/480, 1 h. inhibition, % at 20 µM. actives 0.74% (n = 220,000);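 active means mean inhibition across duplicate retests at 20 µM reaching about 50%, limit read from the data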;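 further: 0% = DMSO wells and 100% = wells with excess untagged CBFb-SMMHC; inhibitors lower the FRET ratio by blocking Runt binding to CBFb-SMMHC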
RanGTP-Imp inh – inhibitors of RanGTP-importin-beta interaction, primary screen, biochemical, FRET, CFP-Ran, YFP-importin-beta, homogeneous; Ran GTPase (GTP-bound) - importin-beta complex; cell-free CFP-Ran/YFP-importin-beta FRET ratio; inhibition, % (concentration not given with the values); actives 1.1% (n = 300,000); AID 2216, 2009;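 active means more than half of the replicate wells show a fall in the fluorescence ratio signal beyond about 16%, limit read from the data, passing the limit was not always enough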;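 further: 0% = DMSO wells and 100% = Ran loaded with GDP instead of GTP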
m-calpain inh – inhibitors of pig calpain II, primary screen, biochemical, fluorogenic peptide substrate, 1536-well. purified calpain II, 30 min. actives 0.37% (n = 220,000). inhibition, % at 16 µM;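 active means inhibition above about 50%, limit read from the data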
FAS TE block – FAS thioesterase domain inhibitors, primary screen, biochemical, fluorescence intensity, uHTS; AID 602261, 2012; recombinant FAS-TE, OMFH fluorogenic substrate, fluorescence endpoint; inhibition, % at 15 µM; actives 0.67% (n = 360,000); Fatty acid synthase (Homo sapiens), P49327;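 active means compounds whose normalised, plate-corrected inhibition of enzyme fluorescence in the single-dose primary screen is 50% or more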;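 further: 0% = DMSO with enzyme and 100% = substrate without enzyme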
* hit, by the source's call.

How did Cn1c(N)c(S(=O)(=O)N2CCN(c3cccc(Cl)c3)CC2)c(=O)n(C)c1=O do in these assays?
RanGTP-Imp inh: -1; FAS TE block: 1

Results for CCCn1c(N)c(C(=O)COC(=O)/C=C/c2ccc(OC(F)F)c(OC)c2)c(=O)[nH]c1=O ?
FAS TE block: -9

What do the screens show for `CCOc1ccc(/C=C/C(=O)N(CC)CC(=O)Nc2ccc3c(c2)OCCO3)cc1OCC`?
RanGTP-Imp inh: 4; FAS TE block: 2

Results for O=C1/C(=C/c2ccco2)Oc2c1ccc(O)c2CN1CCCCC1 ?
Runt-CBFb FRET: 11; Runt-SMMHC FRET: -35; RanGTP-Imp inh: -62; m-calpain inh: -319; FAS TE block: -15

What do the screens show for `CC(NC(=O)c1cc2c(=O)n3ccccc3nc2n(CC2CCCO2)c1=N)c1ccccc1` (centres undefined)?
RanGTP-Imp inh: active; FAS TE block: -3

What do the screens show for `Cn1c(N)c(S(=O)(=O)N2CCN(c3ccccc3Cl)CC2)c(=O)n(C)c1=O`?
RanGTP-Imp inh: 26*; FAS TE block: -3

What do the screens show for `CCc1ccc(N=CC23c4ccccc4C(c4ccccc42)C2C(=O)N(c4ccc(OC)cc4)C(=O)C23)cc1` (centres undefined)?
Runt-CBFb FRET: -2; Runt-SMMHC FRET: 1; RanGTP-Imp inh: -7; m-calpain inh: -38; FAS TE block: 38

What do the screens show for `COc1cccc(C(=O)Nc2ccc(S(=O)(=O)Nc3onc(C)c3C)cc2)c1`?
Runt-CBFb FRET: -3; Runt-SMMHC FRET: -4; RanGTP-Imp inh: 3; m-calpain inh: 4; FAS TE block: -3

Results for CC(C)Cn1c(N)c(C(=O)COC(=O)c2cnc(Cl)c(Cl)c2)c(=O)n(C)c1=O ?
Runt-CBFb FRET: -2; Runt-SMMHC FRET: 0; RanGTP-Imp inh: -76; m-calpain inh: 63*; FAS TE block: 21

What do the screens show for `Cc1ccc(C)n1-c1cc(S(=O)(=O)N2CCOCC2)ccc1N1CCCC1`?
Runt-CBFb FRET: -2; Runt-SMMHC FRET: -2; RanGTP-Imp inh: 33*; m-calpain inh: 2; FAS TE block: 0

Results for Cn1nc(-c2ccc(Cl)cc2)nc2c(=O)n(C)c(=O)nc1-2 ?
Runt-CBFb FRET: -17; Runt-SMMHC FRET: -51; RanGTP-Imp inh: -16; m-calpain inh: 55*

What do the screens show for `CC(C)n1nnnc1C1c2ccccc2C(=O)N1CCc1c[nH]c2ccccc12` (centres undefined)?
FAS TE block: -8

What do the screens show for `CCOC(=O)C1CCN(C(=O)COC(=O)/C=C/c2ccc([N+](=O)[O-])cc2)CC1`?
FAS TE block: 7

What do the screens show for `Cc1ccc(S(=O)(=O)N2CCN(CCOc3cccc(C)c3)CC2)cc1`?
FAS TE block: 30

What do the screens show for `COc1cc(NS(=O)(=O)c2ccc(N/C=C\C(=O)c3ccc(OC)c(OC)c3)cc2)nc(OC)n1`?
Runt-CBFb FRET: 38; Runt-SMMHC FRET: 83*; RanGTP-Imp inh: 1; m-calpain inh: -108; FAS TE block: -6

Results for CN1/C(=C\C=C(/C#N)C(=O)Nc2ccc(Cl)cc2)C(C)(C)c2ccccc21 ?
Runt-CBFb FRET: -1; Runt-SMMHC FRET: 63; RanGTP-Imp inh: 28*; m-calpain inh: 26; FAS TE block: -30

What do the screens show for `CC(=O)Nc1ccc(-c2ccnc3c2CC(C(=O)Nc2cccc(OC(F)(F)F)c2)O3)cc1` (centres undefined)?
FAS TE block: 20

What do the screens show for `Cc1ccc(C(=O)CSc2ncnc3ccccc23)o1`?
Runt-CBFb FRET: 40; Runt-SMMHC FRET: 78*; m-calpain inh: 0; FAS TE block: -4

How did N#Cc1c(-c2cccc(Br)c2)cc(-c2ccco2)[nH]c1=O do in these assays?
Runt-CBFb FRET: 40; Runt-SMMHC FRET: 90*; RanGTP-Imp inh: 72*; m-calpain inh: inactive; FAS TE block: -8

What do the screens show for `COc1cc(N/C=C(\C(C)=O)c2ccccc2)cc(OC)c1`?
Runt-CBFb FRET: 0; Runt-SMMHC FRET: 2; m-calpain inh: 65*; FAS TE block: 4

Results for O=[N+]([O-])c1ccc(OCC(O)CN2CCN(c3ccccc3F)CC2)cc1 (centres undefined) ?
Runt-CBFb FRET: 0; Runt-SMMHC FRET: -9; RanGTP-Imp inh: 5; m-calpain inh: 57*; FAS TE block: 13

Results for COc1ccc(-c2cc(C(=O)OCC(=O)Nc3cc(C)on3)c3ccccc3n2)cc1OC ?
Runt-CBFb FRET: 4; Runt-SMMHC FRET: -21; RanGTP-Imp inh: 90*; m-calpain inh: -93; FAS TE block: -5

How did O=C(O)CC1(c2ccc(F)cc2)C2CC3CC(C2)CC1C3 (centres undefined) do in these assays?
RanGTP-Imp inh: 4; FAS TE block: -3

How did Cc1c(CCC(=O)O)c(=O)oc2cc3occ(C(C)(C)C)c3cc12 do in these assays?
Runt-CBFb FRET: -2; Runt-SMMHC FRET: -3; RanGTP-Imp inh: -4; m-calpain inh: 39; FAS TE block: -4

Results for COc1ccc(NC(=O)c2ccc(COc3ccccc3OC)o2)cc1OC ?
Runt-CBFb FRET: -1; Runt-SMMHC FRET: -5; RanGTP-Imp inh: 13*; m-calpain inh: 2; FAS TE block: -3

What do the screens show for `CCOC(=O)[C@H]1[C@H]2COc3ccc(Br)cc3[C@@H]2N2C(=O)c3cc(F)c(F)cc3NC(=O)[C@@]12C`?
FAS TE block: 41

How did Cc1nc2sc(C#N)c(N)c2c2c1CCCC2 do in these assays?
Runt-CBFb FRET: -1; Runt-SMMHC FRET: -4; RanGTP-Imp inh: 3; FAS TE block: 2

Results for Cc1ccc2nc3nc(NCC4CCCO4)c(C(=O)NC4CCCC4)cc3c(=O)n2c1 (centres undefined) ?
Runt-CBFb FRET: 19; Runt-SMMHC FRET: 63*; RanGTP-Imp inh: 181*; m-calpain inh: inactive; FAS TE block: -5

What do the screens show for `Cc1cccc(-c2nc(CNC(=O)c3ccco3)cs2)c1`?
RanGTP-Imp inh: 4; FAS TE block: -3

Results for CCN(CC)C(=S)SCc1csc(CC(=O)Nc2ccccc2C)n1 ?
RanGTP-Imp inh: -1; FAS TE block: 23

What do the screens show for `Cc1nn(-c2ccc(F)cc2)c2sc(C(=O)N3CCCCCC3)cc12`?
Runt-CBFb FRET: -2; Runt-SMMHC FRET: 0; RanGTP-Imp inh: 1; m-calpain inh: 50*; FAS TE block: 17

What do the screens show for `NC(=O)c1cccc2c3c([nH]c12)CCCC3`?
Runt-CBFb FRET: 1; Runt-SMMHC FRET: 4; RanGTP-Imp inh: 85*; m-calpain inh: -26; FAS TE block: -5
